In PubChem BioAssay:
The source made the active and inactive calls.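 Rule for the calls, unless noted: active = NADPH fluorescence slope more negative than the mean of all samples by about 3 SD, 99.7% confidence; inactive = the rest.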

Tests used:
[1] = inhibitors of TNFa-induced NFkB p65 translocation, primary screen, imaging, HUVEC, MLSMR starter and 10KST1 sets (AID 438;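 active = inhibition above 20% together with a positive visual image hit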;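 note: compound added about 3h40 before a 20 min TNFalpha stimulation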;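 for inhibition: signal is the nuclear over cytoplasmic p65 intensity ratio per well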); conditions: HUVEC TNFa-induced p65 nuclear translocation; cell count: measured here: nuclei count (cytotoxicity indicator), at 2.08 µM; inhibition: at 2 µM, stronger effect = higher value, 0% TNFa-plus-vehicle, 100% no-TNFa wells
[2] = inhibitors of E-selectin induction by TNFa, primary screen, imaging, HUVEC, immunofluorescence, MLSMR starter and 10KST1 sets (AID 487;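 active = visually confirmed hit in the image check and inhibition above 20%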;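 for inhibition: signal is fraction of cell area covered by stained E-selectin grains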;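 for nuclei count: 100% = median nuclei count of all wells on the same plate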); conditions: HUVEC TNFalpha-induced E-selectin immunofluorescence imaging, at 2 µM; inhibition: stronger effect = higher value; nuclei count: measured here: cell number, toxicity
[3] = DUSP6 inhibitors restoring Erk phosphorylation by chemical complementation, primary imaging in DUSP6-transfected HeLa (AID 609;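 active = compounds giving at least 50% inhibition in the cell-based MKP-3 phosphatase rescue imaging test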;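 for inhibition: phospho-Erk level distribution per well compared with pooled transfected vehicle control wells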); conditions: HeLa MKP-3 transfected, phospho-Erk imaging KS statistic, at 10 µM, cells stimulated with TPA for 15 min
[4] = target: Dual specificity protein phosphatase 6 (Homo sapiens) (UniProt Q16828); experiment: as above; conditions: HeLa MKP-3 transfected, phospho-Erk imaging KS statistic; at 10 µM; stronger effect = higher value; cells stimulated with TPA for 15 min
Chain of Dual specificity protein phosphatase 6 (Homo sapiens) (Q16828 whole entry, looked up): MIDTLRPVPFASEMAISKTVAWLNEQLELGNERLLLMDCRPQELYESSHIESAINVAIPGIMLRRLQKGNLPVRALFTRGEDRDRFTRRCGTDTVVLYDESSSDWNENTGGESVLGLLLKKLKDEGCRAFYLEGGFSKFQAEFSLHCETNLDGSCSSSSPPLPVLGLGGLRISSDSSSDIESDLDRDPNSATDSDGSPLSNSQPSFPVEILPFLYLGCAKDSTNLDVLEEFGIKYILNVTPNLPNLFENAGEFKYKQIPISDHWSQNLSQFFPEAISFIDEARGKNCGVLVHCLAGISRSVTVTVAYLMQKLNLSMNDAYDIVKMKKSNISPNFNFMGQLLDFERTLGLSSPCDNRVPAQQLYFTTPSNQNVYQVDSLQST

[5] = target: Voltage-gated potassium channel subunit beta-2 (Rattus norvegicus) (UniProt P62483); experiment: KvBeta enzyme negative modulators, primary screen, biochemical, NADPH fluorescence (AID 622;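 active = fluorescence slope higher than the sample average by over 3 SD, cut at about -0.22 in these data, passing the limit was not always enough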;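 note: slope of raw intensity against log time taken from 70 to 1610 s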); conditions: recombinant KvBeta, 4-cyanobenzaldehyde reduction, at 10 µM, stronger effect = higher value
Chain of Voltage-gated potassium channel subunit beta-2 (Rattus norvegicus) (P62483 whole entry, looked up): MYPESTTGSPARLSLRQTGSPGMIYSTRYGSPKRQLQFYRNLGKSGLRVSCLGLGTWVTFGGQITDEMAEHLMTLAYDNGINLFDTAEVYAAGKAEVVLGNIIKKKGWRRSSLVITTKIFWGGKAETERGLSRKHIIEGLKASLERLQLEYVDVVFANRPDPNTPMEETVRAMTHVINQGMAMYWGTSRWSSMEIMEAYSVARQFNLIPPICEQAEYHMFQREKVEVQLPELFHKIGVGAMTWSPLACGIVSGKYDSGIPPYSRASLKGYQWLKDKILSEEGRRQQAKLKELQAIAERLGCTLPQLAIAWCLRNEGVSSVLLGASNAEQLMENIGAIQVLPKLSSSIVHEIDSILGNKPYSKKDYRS

[6] = target: Voltage-gated potassium channel subunit beta-2 (Rattus norvegicus) (UniProt P62483); experiment: KvBeta positive modulators, primary screen, biochemical, NADPH fluorescence (AID 623); conditions: Recombinant KvBeta, NADPH fluorescence decrease slope, 10 min; at 10 µM; stronger effect = lower value;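 note: fluorescence intensity change per second fitted from 20 to 320 s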
[7] = target: Muscarinic acetylcholine receptor M4 (Homo sapiens) (UniProt P08173); experiment: compounds altering M4/GIRK thallium flux, either direction, primary screen, M4 allosteric agonist project, cell-based, HEK293 M4/GIRK, BTC-AM (AID 625;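 active = fluorescence slope after compound addition differing from the mean of all tested samples at 99.7% confidence, mostly higher but some lower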;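 note: thallium influx through GIRK channels coupled to M4 in HEK293 cells with BTC-AM dye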); conditions: at 10 µM, actives lie on both sides
Chain of Muscarinic acetylcholine receptor M4 (Homo sapiens) (P08173 whole entry, looked up): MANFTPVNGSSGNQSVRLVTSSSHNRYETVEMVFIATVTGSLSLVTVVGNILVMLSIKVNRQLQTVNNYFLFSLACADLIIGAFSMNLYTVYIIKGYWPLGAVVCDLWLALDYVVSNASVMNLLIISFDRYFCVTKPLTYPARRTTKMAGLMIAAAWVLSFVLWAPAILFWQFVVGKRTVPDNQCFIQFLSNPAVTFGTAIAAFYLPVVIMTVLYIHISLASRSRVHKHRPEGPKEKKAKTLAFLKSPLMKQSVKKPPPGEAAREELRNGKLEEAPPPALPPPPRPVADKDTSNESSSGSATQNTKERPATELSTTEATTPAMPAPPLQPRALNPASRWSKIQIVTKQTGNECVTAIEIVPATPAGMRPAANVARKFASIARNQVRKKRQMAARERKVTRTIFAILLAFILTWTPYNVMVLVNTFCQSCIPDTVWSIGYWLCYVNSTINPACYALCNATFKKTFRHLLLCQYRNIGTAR
Summary of the method: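 Material: HEK293 cells with M4 receptor and GIRK channels; Times: cells overnight at 37 °C, BTC-AM loading 1 h, reads 2 min total; Technique: kinetic BTC-AM fluorescence sampled at 1 Hz, 10 s pre-addition baseline; Read-out basis: slope over 15–24 s of trace normalized to starting intensity; Controls: carbachol positive, DMSO negative.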

[8] = inhibitors of larval lipid processing in zebrafish, primary screen, whole organism, PED6 fluorescence, gall bladder and intestine (AID 686;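 active = a full or partial loss of lipid-probe fluorescence in the fish gall bladder, intestine or both, judged by eye; inactive = no fluorescence loss, or compound toxic to the fish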;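 note: larvae 5 to 7 days old with five fish per well; signal comes from phospholipase A2 cleavage of quenched PED6 carried via bile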); conditions: Zebrafish larvae PED6 lipid processing, fluorescence scoring; screened at 20 µM (by protocol)
Summary of the method: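 Incubation: overnight exposure of larvae to compound plus PED6 / Test system: live zebrafish larvae aged 5-7 days, whole organism / Amount: 5 larvae per well / Read-out basis: visual per-well fluorescence inhibition score / Signal: visual fluorescence microscopy scoring of gall bladder, gut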

[9] = inhibitors of Chlamydomonas gravitaxis, primary screen, whole organism, Chlamydomonas reinhardtii, WT vs cilia-less mutant, absorbance, 96-well (AID 463189;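 active = inhibition at or above 50% relative to wild type and mutant plate controls; inactive = inhibition below 50%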;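 note: 0% = wild type cc124 cells in DMSO and 100% = ciliumless bld1 mutant cells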); conditions: OD600 absorbance, 2 days, at 10 µM, stronger effect = higher value
[10] = measured here: cell density z-score
[11] = measured here: nuclear c-Myc green intensity z-score
[12] = measured here: nuclear pErk red intensity z-score, stronger effect = higher value

Row | SMILES | cell count [1] | inhibition [1] | inhibition [2] | nuclei count [2] [%] | z-score [3, 10] | z-score [3, 11] | z-score [3, 12] | inhibition [4] | fluorescence slope [5] | NADPH fluorescence slope [6] | fluorescence slope [7] | outcome [8] | inhibition [9]
1 | COc1cccc(C=NCCNC(=O)c2nonc2N)c1O | 517 | -4% (inactive) | 62.5% (inactive) | 169 | -0.652 | 2.61 | -0.971 | 7.93% (inactive) | -0.413 (inactive) | -3.4e-05 (inactive) | 0.00584 (inactive) | inactive | -4.89% (inactive)
2 | Cc1ccc(-n2ncc3c(N4CCC(C(N)=O)CC4)ncnc32)c(C)c1 | 525 | -15.6% (inactive) | -31.1% (inactive) | 113 | -0.735 | 0.453 | -0.332 | 7.42% (inactive) | -0.391 (inactive) | -3.9e-05 (inactive) | 0.0065 (inactive) | inactive | 42.2% (inactive)
3 | Cc1cc(=O)n2[nH]c(N3C(=O)CCC3=O)nc2n1 | 527 | -1.3% (inactive) | 47.3% (inactive) | 172 | -0.749 | -0.115 | 1.44 | -5.95% (inactive) | -0.397 (inactive) | -2.7e-05 (inactive) | 0.00594 (inactive) | inactive | 4.51% (inactive)
4 | CCOC(=O)C1=C(C)N=C2SC(C)C(=O)N2C1c1ccc(C(=O)OC)cc1 (stereo not given) | 701 | 2.4% (inactive) | -69.3% (inactive) | 146 | -0.735 | 0.0686 | 1.13 | 15% (inactive) | -0.428 (inactive) | -2.7e-05 (inactive) | 0.00536 (inactive) | inactive | -2.25% (inactive)
5 | CCOC(=O)COn1c(=O)c(-c2ccc(OC)c(OC)c2)[n+]([O-])c2ccccc21 | 542 | -6% (inactive) | -40.6% (inactive) | 142 | 0.722 | -0.529 | 0.673 | -1.98% (inactive) | -0.33 (inactive) | -7.7e-06 (inactive) | 0.00588 (inactive) | inactive | 37.5% (inactive)
6 | Cn1c(N)c(C#N)c(C#N)c1-c1ccccc1 | 625 | -10.7% (inactive) | -93.2% (inactive) | 183 | -0.336 | -0.891 | 0.762 | -2.59% (inactive) | -0.339 (inactive) | -1.8e-05 (inactive) | 0.00399 (inactive) | inactive | 31.5% (inactive)
7 | COc1cccc(Cn2c(NCc3ccco3)nc3c2c(=O)n(C)c(=O)n3C)c1 | 704 | -6.1% (inactive) | -198% (inactive) | 180 | 0.733 | 0.0104 | 0.0373 | 27.8% (inactive) | -0.476 (inactive) | -0.000112 (inactive) | 0.00767 (inactive) | inactive | 0.377% (inactive)
8 | CCCC1Cc2c(sc3nc(SC)nc(N)c23)CO1 (stereo not given) | 489 | -14.7% (inactive) | 27.8% (inactive) | 170 | -0.331 | 0.0787 | 0.594 | -3.97% (inactive) | -0.47 (inactive) | -4.4e-05 (inactive) | 0.00573 (inactive) | inactive | 27.7% (inactive)
9 | CCOC(=O)/C(C#N)=C1/SC(CCO)C(=O)N1c1ccccc1 (stereo not given) | 541 | -19.2% (inactive) | -6.8% (inactive) | 122 | -0.811 | 0.0733 | 0.776 | -2.59% (inactive) | -0.373 (inactive) | -2e-05 (inactive) | 0.00516 (inactive) | inactive | -8.39% (inactive)
10 | CCSC1=C(C#N)C(c2cccs2)C(C(=O)OC)=C(C)N1 (stereo not given) | 704 | -1% (inactive) | -26.7% (inactive) | 161 | 1.09 | -0.139 | -1.35 | 2.46% (inactive) | -0.442 (inactive) | -5.3e-05 (inactive) | 0.00541 (inactive) | inactive | -1.08% (inactive)
11 | COc1cccc(C2=CC(c3ccc(N(C)C)cc3)n3nnnc3N2)c1 (stereo not given) | 525 | 0.8% (inactive) | 27.7% (inactive) | 156 | -0.234 | 1.06 | 0.0937 | 9.91% (inactive) | -0.33 (inactive) | -3.6e-05 (inactive) | 0.00494 (inactive) | inactive | -6.32% (inactive)
12 | COc1ccc(OCC(O)CN2C(=O)NC(C)(C)C2=O)cc1 (stereo not given) | 617 | -6.4% (inactive) | 33.5% (inactive) | 155 | 0.439 | -0.253 | -0.891 | 9.42% (inactive) | -0.419 (inactive) | -3.6e-05 (inactive) | 0.0058 (inactive) | inactive | -2.72% (inactive)
13 | CSc1nc2[nH]c3c(c2c2nnnn12)CCCC3 | 571 | -2.3% (inactive) | -139% (inactive) | 145 | 0.625 | 0.274 | -0.282 | 13.4% (inactive) | -0.341 (inactive) | 0.000139 (inactive) | 0.00402 (inactive) | inactive | 79.4% (active)
14 | COc1ccccc1-n1c(N)c(C(=O)NCC2CCCO2)c2nc3ccccc3nc21 (stereo not given) | 630 | -11.8% (inactive) | -49.3% (inactive) | 160 | 1.5 | -1.96 | 0.209 | 14.7% (inactive) | -0.0437 (inactive) | 2e-05 (inactive) | 0.00576 (inactive) | inactive | 19.9% (inactive)
15 | CC1(C(=O)CSc2nc3ccccc3[nH]2)CCC(=O)O1 (stereo not given) | 631 | -2% (inactive) | -8.2% (inactive) | 115 | -2.03 | -0.005 | -0.394 | -13.3% (inactive) | -0.508 (inactive) | -1.8e-05 (inactive) | 0.0059 (inactive) | inactive | 0.18% (inactive)
16 | CSc1nc2sc3c(c2c2nnnn12)CCCC3 | 506 | -14.9% (inactive) | -77.3% (inactive) | 118 | 0.676 | -0.0981 | -1.25 | -5.81% (inactive) | -0.455 (inactive) | -7.9e-06 (inactive) | 0.00421 (inactive) | inactive | 31% (inactive)
17 | COC(=O)CCc1c(C)[nH]c(=S)[nH]c1=O | 364 | -0.7% (inactive) | -74.5% (inactive) | 111 | -0.296 | -0.397 | -1.03 | -4.78% (inactive) | -0.521 (inactive) | -2.4e-05 (inactive) | 0.00625 (inactive) | inactive | -5.54% (inactive)
18 | CCOC(=O)CSc1nnc(C)c(=O)[nH]1 | 670 | -5.5% (inactive) | -201% (inactive) | 163 | -0.66 | 0.692 | 1.49 | -16.8% (inactive) | -0.476 (inactive) | -4.6e-05 (inactive) | 0.0066 (inactive) | inactive | -3.91% (inactive)
19 | CCCc1cc(Nc2c(C)n(C)n(-c3ccccc3)c2=O)n2c(nc3ccccc32)c1C#N | 336 | -3.4% (inactive) | -170% (inactive) | 134 | -1.08 | 0.689 | -0.99 | -6.59% (inactive) | -0.48 (inactive) | -2.2e-05 (inactive) | 0.00467 (inactive) | inactive | 0.457% (inactive)
20 | CCOC(=O)c1c(C)oc2ccc(OCC(=O)C(C)(C)C)cc12 | 668 | -6% (inactive) | -24.4% (inactive) | 124 | 0.82 | -1.27 | 0.55 | 20.2% (inactive) | -0.435 (inactive) | -5.9e-05 (inactive) | 0.00509 (inactive) | inactive | -8.35% (inactive)
21 | CCc1nc(NCC(C)C)c(C#N)c2c1COC(C)(C)C2 | 547 | 7.2% (inactive) | -13.8% (inactive) | 106 | -2.04 | -0.00331 | 2.22 | -9.91% (inactive) | -0.203 (inactive) | 2.4e-07 (inactive) | 0.00805 (inactive) | inactive | -8.36% (inactive)
22 | COc1ccc(CSC2=NCCN2)cc1Cl | 382 | -2.2% (inactive) | -95.2% (inactive) | 83.1 | -0.238 | 2.09 | 0.748 | 9.42% (inactive) | -0.459 (inactive) | -7e-05 (inactive) | 0.00397 (inactive) | inactive | 143% (active)
23 | CCCOc1ccccc1C(=O)NCCCC(=O)O | 697 | 10.3% (inactive) | -31.2% (inactive) | 137 | 0.264 | 0.35 | -1.68 | 1.63% (inactive) | -0.447 (inactive) | -6.8e-05 (inactive) | 0.00573 (inactive) | inactive | 23.9% (inactive)
24 | O=C(NCC(F)(F)F)Nc1nnc(C(F)(F)F)s1 | 731 | 2.9% (inactive) | -80.8% (inactive) | 166 | -0.948 | -0.154 | 0.77 | 27.5% (inactive) | -0.429 (inactive) | -5.4e-05 (inactive) | 0.00508 (inactive) | inactive | -1.99% (inactive)
25 | CCNC(=O)COn1c(SCC(=O)NCC)nc2ccccc2c1=O | 763 | 2.9% (inactive) | 10% (inactive) | 174 | 0.564 | 0.056 | 0.704 | -4.7% (inactive) | -0.443 (inactive) | -4.1e-05 (inactive) | 0.00588 (inactive) | inactive | -4.94% (inactive)
